Assay outcomes: PubChem, Sanford-Burnham Center for Chemical Genomics
SUMO1 PPI mod: alters human SUMO1 binding to SIM partners. P63165. inhibition, % at 20 µM. SUMO1 binding to a labelled peptide, TR-FRET, 1 h. actives 0.33% (n = 360,000); in the data active = inhibition above about 37%
Target sequence (P63165 whole entry, looked up): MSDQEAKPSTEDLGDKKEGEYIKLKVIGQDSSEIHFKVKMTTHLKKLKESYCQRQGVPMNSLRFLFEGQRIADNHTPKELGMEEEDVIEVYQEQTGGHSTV
STEP inh: inhibitors of human striatal-enriched phosphatase STEP | P54829 | recombinant STEP, OMFP fluorogenic substrate, fluorescence | inhibition, % at 20 µM | actives 0.25% (n = 360,000);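 active = inhibition at 20 µM, scaled per plate between control wells, above about 37%, limit read from the data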;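 also: 0% = DMSO with enzyme and substrate and 100% = substrate only without enzyme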
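Assay system: isolated STEP enzyme / Timing: 20 min at room temperature, dark / Doses: 20 µM, 1% DMSO / Technique: fluorescence intensity, excitation 480 nm, emission 540 nm / Reagent: fluorogenic phosphatase substrate OMFP at 25 µM final / Measure: percent inhibition scaled to no-enzyme and uninhibited-enzyme controls, plate-pattern corrected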
DNMT1 inh: inhibitors of human DNMT1 | actives 0.83% (n = 360,000) | inhibition (reported as % activation of signal), % at 10 µM | AID 588458 | P26358 | DNMT1 molecular beacon, Hinp1I cleavage, fluorescence; in the data active = inhibition above about 50%
Scp-1 inhibitor: Scp-1 (human) phosphatase inhibition; Q9GZU7; Recombinant Scp1, phosphopeptide, malachite green phosphate absorbance; inhibition, % at 20 µM; actives 0.88% (n = 340,000); AID 493091;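 active = inhibition above about 50% at 20 µM, limit read from the data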;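 also: plate controls were DMSO wells with enzyme for no effect and wells lacking enzyme for full effect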
Target sequence (Q9GZU7 76-261 limits assumed): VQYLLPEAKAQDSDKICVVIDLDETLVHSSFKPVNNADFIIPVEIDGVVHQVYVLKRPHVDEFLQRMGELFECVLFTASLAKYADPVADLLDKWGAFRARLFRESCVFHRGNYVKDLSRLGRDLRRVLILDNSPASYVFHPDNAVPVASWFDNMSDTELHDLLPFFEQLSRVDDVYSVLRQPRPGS
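Test system: SCP-1 catalytic domain; Buffer or medium: Acidic Tris acetate buffer with magnesium and detergent; Also added: Phosphorylated 17-residue peptide substrate; Compound: single 20 µM dose, 1% DMSO; Schedule: enzyme reaction 45 min at room temperature, colour 5 min, stabilisation 30 min; Signal: Phosphate-binding colour reagent, absorbance read at 630 nm.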
CSN inh: blocks human CSN-mediated cullin deneddylation. Purified CSN, SCF-Nedd8-OG deneddylation, fluorescence polarization. inhibition, % at 12.5 µM. actives 0.38% (n = 360,000);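 active = pattern-corrected inhibition above about 35%, with an unprinted fluorescence ratio check between 0.5 and 1.5, limit read from the data, passing the limit was not always enough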;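 also: 0% = enzyme with substrate and 100% = substrate without enzyme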
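test system = HEK293T-derived human Csn5 enzyme | amount = 0.24 nM Csn5 enzyme, final concentration | medium = Tris/NaCl/DTT buffer, pH 7.5 | schedule = 90 min reaction at room temperature | signal = FP | evaluation = inhibition of Csn5 cleavage, % | compound dosing = single dose of 12.5 µM compound with 0.25% DMSO | probe or stimulus = 10 nM SCFSkp2-Nedd8OG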
LMPTP inh: blocks human LMPTP phosphatase; P24666; recombinant LMPTP-A, OMFP fluorogenic substrate, fluorescence intensity; inhibition, % at 20 µM; actives 0.22% (n = 360,000);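 active = compounds that cut the enzyme signal by at least half of the control window in the single-dose screen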;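 also: plate controls were DMSO wells with enzyme plus substrate for no effect and substrate without enzyme for full effect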
Target sequence (P24666 whole entry, looked up): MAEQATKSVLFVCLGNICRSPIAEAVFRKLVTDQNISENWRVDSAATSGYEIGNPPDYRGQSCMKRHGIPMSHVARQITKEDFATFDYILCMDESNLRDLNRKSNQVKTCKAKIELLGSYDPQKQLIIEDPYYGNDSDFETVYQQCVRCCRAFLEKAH
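test system = LMPTP-A | amount = 0.625 nM LMPTP-A final | reagent = fluorogenic phosphatase substrate OMFP at 400 µM final | incubation = 50 min at room temperature | benchmarks = no-enzyme low control, uninhibited high control | medium = Bis-Tris pH 6.0, DTT, detergent | signal = fluorescence intensity of OMFP turnover product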
* marks the source's active call; other numbers are inactive results; · = not tested or not shown. Most compounds without a hit are left out; they make up all but 1.9% or so of the library.

SMILES	SUMO1 PPI mod	STEP inh	DNMT1 inh	Scp-1 inhibitor	CSN inh	LMPTP inh
C=C1CCC2[C@](C)(CO)[C@H](O)CC[C@@]2(C)[C@@H]1C/C=C1\C(=O)OC[C@H]1O (stereo partly drawn)	4.9	-1.6	4.8	-1.3	1.9	0.4
O=C(Cc1ccccc1)NCC(=O)OCc1cccc([N+](=O)[O-])c1	-25.8	2.1	0.8	1.0	37.7*	-0.5
CCOC(=O)C1=C(COC(=O)CSc2ccc(C)cc2)NC(=O)NC1C (stereo not drawn)	26.9	5.4	3.1	-5.7	-2.0	26.5
O=C(c1ccc(S(=O)(=O)N2CCC(c3nc4ccccc4s3)CC2)cc1)N1CCCCC1	-0.2	-0.2	10.2	6.0	1.7	1.2
COCCn1c(=S)[nH]c2cc(C(=O)NC3CCCC(C)C3C)ccc2c1=O (stereo not drawn)	-6.5	-4.9	1.5	·	2.7	-1.9
CCn1c(CSc2nc3ccccc3s2)nnc1SCC(=O)c1ccc(O)c(O)c1	12.9	0.9	8.1	59.2*	5.4	49.9
Cc1ccccc1C(=O)N1CCC(C(N)=O)CC1	55.2*	1.7	1.6	-5.9	-3.0	-1.6
O=C(c1ccc(CSc2nc3ccncc3[nH]2)cc1)N1CCN(c2cccc(Cl)c2)CC1	9.1	6.0	-10.2	-9.2	-6.5	65.7*
CC(C)(C)NC(=O)C(C1CC1)n1c(=O)c(-c2ccco2)nc2ccccc21 (stereo not drawn)	-10.6	·	·	·	2.9	-1.3
COc1ccccc1CNc1nc(-c2cc(C)n(C)c2C)cs1	-1.2	-2.2	75.7*	3.5	-3.4	11.2
COc1cccc(-c2nn(-c3ccccc3)cc2CNC(C)Cn2cncn2)c1 (stereo not drawn)	0.1	3.4	-2.0	-4.5	37.5*	-0.3
CCCCc1ccc(-c2csc(/C(C#N)=C\c3ccc(C)o3)n2)cc1	-1.5	-1.3	24.3	-4.3	38.0*	1.6
COc1ccc(N2CC(C(=O)Nc3cccc(OC(C)C)c3)CC2=O)cc1 (stereo not drawn)	-2.8	-0.9	1.8	-10.3	4.2	-0.9
Cc1ccc(C2CC(=O)N3CN(c4ccc(Br)cc4)CSC3=C2C#N)o1 (stereo not drawn)	17.7	13.2	101.2*	-12.6	35.3*	13.9
Cc1cc(C(=O)N2CCc3ccccc3C2)on1	5.2	-0.1	0.4	-0.2	2.4	-0.7
COc1ccccc1-c1c(C#N)c(N)nc2c1CCc1ccccc1-2	36.3*	-2.0	48.9	-2.0	20.2	6.3
C#CCOCCOCCOCCNc1nc(N2CCN(C(=O)CCCCCCCCCCNC(=O)[C@H](CCCCN)n3cc(CCO)nn3)CC2)nc(N2CCN(C(=O)CCCCCCCCCCNC(=O)[C@H](CCCCN)n3cc(C[C@@H](C)CC)nn3)CC2)n1	·	·	·	29.9	·	·
Cc1cccc(C)c1NC(=O)C1(C)CN(S(C)(=O)=O)CC(=O)N1CCCn1ccnc1 (stereo not drawn)	-1.5	·	·	·	-1.8	-1.5
CC(C)(C)c1cc(-c2csc(Nc3ccccc3)[n+]2Cc2ccc(C(=O)O)cc2)cc(C(C)(C)C)c1O	41.9*	11.9	18.7	17.4	0.4	1.3
CCCCn1c(N)c(N(CCOC)C(=O)COC(=O)C(C)(C)Oc2ccc(Cl)cc2)c(=O)[nH]c1=O	2.6	-0.5	1.6	-4.0	-1.9	-0.6
Cc1ccc(-n2ncc(-c3n[nH]c(=S)o3)c2N)cc1C	5.8	-0.1	-0.6	·	2.7	-1.2
CCn1cc(/C=C/c2cc[n+](C)cc2)c2ccccc21	-124.9	-13.5	26.2	67.5*	-73.3	1.2
CCn1nccc1C(=O)Nc1ccc(C(=O)OC(C)C)cc1	3.1	0.6	0.1	-3.7	-0.4	-0.7
C#CCOCCOCCOCCNc1nc(N2CCOCC2)nc(N2CCN(C(=O)CCCCCCCCCCNC(=O)[C@H]([C@@H](C)CC)n3cc(CCCCN=C(N)N)nn3)CC2)n1	-40.2	0.6	8.7	12.4	-0.2	1.5
CCCN1CNc2c(c(=O)[nH]c(=S)n2CCc2ccccc2)C1	1.6	-0.9	0.5	-1.0	-11.8	-1.6
O=C(NCC(F)(F)F)c1ccc(S(=O)(=O)Nc2ccccc2N2CCCC2)cc1	-67.7	2.0	34.4	-6.7	72.6*	3.7
CC1=C(C#N)c2nc(N)c(C#N)c(C)c2/C1=C\c1ccc(-c2ccccc2C(=O)O)o1	29.7	19.3	61.9*	62.8*	23.4	24.0
